Most compounds without a hit are left out; they make up all but 2.3% or so of the library.
Tb MetRS inh = Trypanosoma brucei MetRS inhibition | purified T. brucei MetRS, ATP depletion, Kinase-Glo luminescence | inhibition, % at 11.9 µM | 360,000 tested, 0.4% active | AID 624268;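 active = inhibition above a per-plate cutoff of the control wells' mean inhibition plus 3 SD, cut at about 5.5% in these data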
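Measured by: Kinase-Glo luciferase luminescence reporting remaining unconsumed ATP. Material: purified T. brucei MetRS enzyme. Doses: 11.9 µM compound single dose, 0.9% DMSO. Medium: HEPES buffer containing pyrophosphatase, BSA, spermine, DTT. Times: 15 min preincubation, 2 h reaction, all 25 °C. Reagent: methionine, ATP and bulk E. coli tRNA.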
PLC-gamma1 inh = inhibitors of human phospholipase C gamma1. P19174. purified PLC-gamma1, fluorogenic substrate, fluorescence. inhibition, % at 12.2 µM. 370,000 tested, 0.84% active. AID 720700; in the data active = inhibition above about 9.5%
ADAM10 inh = inhibits human ADAM10 | O14672 | recombinant ADAM10, EDANS/DABCYL FRET peptide cleavage, 3 h | inhibition, % at 7 µM | 370,000 tested, 0.62% active | AID 720582;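 active = inhibition above a per-campaign cutoff equal to the mean of compounds falling between control-based bounds plus 3 SD, cut at about 20% in these data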
PLC-beta3 inh = blocks human PLC-beta3 enzyme activity. Q01970. Purified PLC-beta3, fluorogenic substrate, fluorescence. inhibition, % at 12.2 µM. 370,000 tested, 0.18% active; in the data active = inhibition above about 11%
ADAM17 inh = inhibitors of human ADAM17 | AID 720648 | P78536 | 370,000 tested, 0.83% active | recombinant ADAM17, EDANS/DABCYL FRET peptide cleavage | inhibition, % at 6.95 µM;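 active = inhibition above the mean of compounds lying between control limits plus 3 SD, set per campaign, cut at about 8.5% in these data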
Tb MetRS conf = Trypanosoma brucei MetRS inhibition confirmed; shares compounds with Tb MetRS inh; T. brucei MetRS enzyme, luminescence (ATP depletion); inhibition, % at 11.9 µM; 1,400 tested, 93% active; in the data active = inhibition above about 7%
Jurkat cytotox = kills Jurkat cells in T. brucei MetRS counterscreen; inhibition, % at 8.3 µM; Jurkat cells viability, ATP luminescence; shares compounds with Tb MetRS inh; 1,400 tested, 12% active; in the data active = inhibition above about 15%
Tb MetRS inh FP = inhibits T. brucei methionyl tRNA synthetase in orthogonal FP test; shares compounds with Tb MetRS inh; purified T. brucei MetRS, fluorescence polarization; inhibition, % at 11.9 µM; 1,400 tested, 44% active; in the data active = inhibition above about 17%
Numbers stand for hits; 0 = inactive; - = no result shown.

SMILES	Tb MetRS inh	PLC-gamma1 inh	ADAM10 inh	PLC-beta3 inh	ADAM17 inh	Tb MetRS conf	Jurkat cytotox	Tb MetRS inh FP
C[C@H](CO)N1C[C@H](C)[C@@H](CN(C)S(=O)(=O)c2ccc(F)cc2)Oc2cc(Br)ccc2S1(=O)=O	-	0	0	0	0	-	-	-
CCOC(=O)/C(=N/Nc1ccc(C)cc1)S(=O)(=O)c1ccc(Cl)cc1	0	0	0	0	0	-	-	-
O=C(Cc1ccc(Br)cc1)Nc1cccc(S(=O)(=O)N2CCOCC2)c1	54.7	0	0	0	0	76.2	0	57.5
O=C(NCc1ccccc1)N1CCN(Cc2nc3ccccc3c(=O)[nH]2)CC1	-	0	0	0	0	-	-	-
O=C(NCc1nc2ccccc2[nH]1)C1=C[C@@H](c2ccc(C(F)(F)F)cc2)C[C@@H](OCCCCO)O1	31.7	0	0	0	0	67.8	0	34.5
O=C(C1=C[C@@H](c2ccc3c(c2)OCO3)C[C@@H](OCCCCO)O1)N1CCN(Cc2ccc3c(c2)OCO3)CC1	17.6	0	0	0	0	55.5	0	24.9
O=C(Cn1c(CO)nc2ccccc21)Nc1cc(C(F)(F)F)ccc1N1CCOCC1	14	0	0	0	0	26	0	0
CCc1ccc(NC(=O)CCCN2C(=O)C3CC=CCC3C2=O)cc1 (configuration not stated)	0	0	0	0	0	-	-	-
N#CCCSCc1ccc(C(=O)O)o1	0	0	0	0	0	-	-	-
O=C1C2C3CC(C(Br)C3Br)C2C(=O)N1c1nccs1 (configuration not stated)	0	0	0	0	0	-	-	-
CC(C)Cc1nc(SCC(=O)N2CCCC2)c2c(=O)n(C)c(=O)n(C)c2n1	0	0	0	0	0	-	-	-
Cc1ccc(-c2noc(CNS(=O)(=O)c3ccccc3)n2)cc1	0	0	0	0	0	-	-	-
O=C(CSc1nnc2c(n1)[nH]c1ccccc12)Nc1ccc2c(c1)OCO2	76	0	0	0	0	83	0	71
CC1C(=O)OC2C1CCC1(C)C3(C)C(=O)C=CC213 (configuration not stated)	0	0	0	0	0	-	-	-
COc1cc(/C=C/C(=O)OCC(=O)N(C)CC(=O)Nc2ccc(F)cc2)ccc1OC(F)F	0	0	0	0	0	-	-	-
Clc1ccc2nc(-c3ccc(Cl)nc3)[nH]c2c1	25	0	0	0	0	46	15	22
CC(=O)c1ccc(N2CCN(C(=O)C(=O)c3c(C)[nH]c4ccccc34)CC2)cc1	0	0	0	0	0	-	-	-
CCN(CC(=O)Nc1cccc(OC)c1)c1ncnc2sc(C)c(C)c12	0	0	0	0	0	-	-	-
COC(=O)C1=C(C)N(Cc2ccc(C(F)(F)F)cc2)C(=NCc2ccccc2C(F)(F)F)NC1c1ccc(Cl)cc1 (configuration not stated)	-	0	0	0	0	-	-	-
O=c1[nH]c2cc3ccccc3cc2nc1-c1nnnn1C1CCCC1	52	0	0	0	0	61	69	40
O=C(NCc1nc2ccccc2[nH]1)C1=C[C@H](c2ccccc2)C[C@H](OCCCCO)O1	39.1	0	0	0	0	73.5	0	45.5
COc1cc(S(=O)(=O)Nc2ccccc2C)ccc1NC(=O)c1ccncc1	0	0	0	0	0	-	-	-
CNc1ccc(C(=O)OCC(=O)Nc2ccnn2C(C)C)cc1[N+](=O)[O-]	0	0	0	0	0	-	-	-
O=S(=O)(c1ccccc1)c1nc(Nc2cccc(O)c2)sc1Cl	10	0	0	0	0	20	18	0
O=C(Nc1ccc(S(=O)(=O)N2CCOCC2)cc1)c1ccc(F)cc1	0	0	0	0	0	-	-	-
SMILES	Tb MetRS inh	PLC-gamma1 inh	ADAM10 inh	PLC-beta3 inh	ADAM17 inh	Tb MetRS conf	Jurkat cytotox	Tb MetRS inh FP
COc1ccc(S(=O)(=O)Nc2c(C)cccc2C)cc1-n1cnnn1	5.9	0	0	0	0	0	0	0
CCO[C@@H]1OC(C(=O)NCc2nc3ccccc3[nH]2)=C[C@H](c2ccccc2)[C@H]1CCCO	8.6	0	0	0	0	38.4	0	19.6
CCN1CCN(CCCOc2ccc(Cl)cc2Br)CC1	7.7	0	0	0	0	12.5	0	0
CN1CC(=O)N2C(c3ccc(Cl)cc3)c3[nH]c4ccccc4c3C[C@H]2C1=O (some centres not stated)	7.2	0	0	0	0	17.9	42.6	0
O=C(CSc1nc2ncccc2[nH]1)Nc1ccc2c(c1)OCO2	16	0	0	0	0	27	0	17
Clc1ccc(OCCCn2ccnc2)c(Br)c1	13	0	0	0	0	22	0	0
CC(C)(C)S(=O)(=O)N1C[C@H]2CC/C=C\C/C=C\2[C@@H]1CCO	0	0	0	0	0	-	-	-
O=C(NCc1nc2ccccc2[nH]1)C1=C[C@H](c2ccc3c(c2)OCO3)C[C@H](OCCCCO)O1	69.4	0	0	0	0	88.7	0	76.1
O=C1[C@@H]2Cc3c([nH]c4ccccc34)C(c3cccc([N+](=O)[O-])c3)N2C(=O)CN1CCCO (some centres not stated)	95.6	0	0	0	0	95.4	0	92.7
COc1ccc(C)cc1NC(=O)CSc1nnc(COc2ccccc2)n1Cc1ccco1	0	0	0	0	0	-	-	-
Cc1ccc(-c2csc(NC(=O)CSc3nnc4c(n3)[nH]c3ccccc34)n2)cc1	7.7	0	0	0	0	15	18	0
CN1CC(=O)N2C(c3cccc([N+](=O)[O-])c3)c3[nH]c4ccccc4c3C[C@H]2C1=O (some centres not stated)	77.8	0	0	0	0	104.7	0	91.2
COc1cccc(C2c3[nH]c4ccccc4c3C[C@H]3C(=O)N(c4ccccc4C(=O)N4CCCC4C(=O)O)C(=O)N23)c1 (some centres not stated)	6.4	0	0	0	0	15.8	0	0
COc1cccc(CN2CCCC(C(=O)Nc3ccc(-c4cscn4)cc3)C2)c1 (configuration not stated)	7.4	0	0	0	0	28	0	0

Assay outcomes: PubChem BioAssay, The Scripps Research Institute Molecular Screening Center
